{
  "source": "the RNAGym collection of RNA variant scans (doi:10.1126/science.aae0568)",
  "parents": {"B1": {"name": "tRNA (parent)", "chain": "GUUCCGUUGGCGUAAUGGUAACGCGUCUCCCUCCUAAGGAGAAGACUGCGGGUUCGAGUCCCGUACGGAACG"}},
  "note": "This sample holds only a part of the variants without activity.",
  "data": [
    {"variants_of": "B1", "test": "yeast fitness relative to wild type (ratio to wild type); higher = fitter; tRNA-Arg(CCU), competitive growth, 37 C, YPD", "method_in_brief": "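A pool of Saccharomyces cerevisiae strains, each with a tRNA-Arg(CCU) gene variant at the native genomic locus, was competed in YPD at 37°C for 24 hours across six parallel replicates. The variants had been chemically synthesised at a 3% per-site mutation rate over 69 sites, and gene amplicons before and after competition were read by 100-nucleotide paired-end sequencing. Darwinian fitness relative to wild type rested on changes in genotype frequencies. Genotypes required ≥ 100 starting reads, and estimates < 0.5 were set to 0.5.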", "values": [
      {"variant": "GUUACGUUGGCGUAAUGGUAACGCGUCGCCCUCCUAAGGAGAAGACUGCGGGUUCGAGUCCCGUACGGAACG", "yeast fitness": 0.681},
      {"variant": "GUUACGUUGGCGUAAUGGUAACGCGUCUCCCUCCUAAGGAGAAGACUGCGGGUUCUAGUCCCGUACGGAACG", "yeast fitness": 0.786},
      {"variant": "GUUACGUUGGCGAAAUGAUAACGCGUCUCCCUCCUAAGGAGAAGACUGCGGAUUGGAGUCCCGUACGGUACG", "yeast fitness": "≤ 0.5"},
      {"variant": "GUUACGUUGGCGUAAUGGGAACGCGUCUCCCUCCUAAGGAGAAGACUGCGGGUUCGAGUCCCGUACGGACCG", "yeast fitness": 0.854},
      {"variant": "GUUACGUUGGCGUAAUGGUAACGCGUCUCCCUCCUAAGGAGAACACUGCGAGUUCGACACCCGUACGGAACG", "yeast fitness": "≤ 0.5"},
      {"variant": "GUUGCGUUGGCGUCAUGGUAACGCCUCUCCCCCCUAAGGAGAAGUCUGCGGGUUCGUGUCCCGUACGGAACG", "yeast fitness": "≤ 0.5"},
      {"variant": "GUUACGUCGGCGUAAUGGUAACGGGUCUCCCUCCUAAGGAGAACACUGCGGGUUCGAGUCCCGUACGUAACG", "yeast fitness": "≤ 0.5"},
      {"variant": "GUUGCGUUGGCGUAGUCGUAACGCGUCUCCCUCAUAAGGAGAAGACUGCGGGUUCGAGUCCCGUACGGAACG", "yeast fitness": 0.598},
      {"variant": "GUUGCGUUGGCGUAGUGGUAACGCGGCUCCCUCCUAAGGAGAAGACUGCGGGUUCGAGUCCCGUACGGAACG", "yeast fitness": "≤ 0.5"},
      {"variant": "GUUACGUAGGCCUAAUGGCAACGCGUCUCUCUCCUAAGGAGAAGACUGCGGGUUCGAGUCCCGUACGGAACG", "yeast fitness": "≤ 0.5"},
      {"variant": "GUUGCGUUGGCGUACUGGUAACGCGGCUCCCUCCUAAGGACAAGACUGCGGGUUCGAGUCCCGUACGGUACG", "yeast fitness": "≤ 0.5"},
      {"variant": "GUUGCGUUGGCGUUAUGGUAACGCGUCUCCCUCCUAUGGAGAAGACUGCGGGCUCGAGUCCCGUACGGUACG", "yeast fitness": "≤ 0.5"},
      {"variant": "GUUACGUUGGCGCAAUGGUAACCCGUCUCCCUCGUAAGGAGAAGGCUGCGGGCUCGAGUCCCGAACGGAACG", "yeast fitness": 0.675},
      {"variant": "GUUGCGUUGGCGUUAUGGUGCCGCGUCUCCCUCCUAAGGAGAAGACUGCGGGUUCGAGUCCCGUACGGAACG", "yeast fitness": 0.55},
      {"variant": "GUUGCGUUGGCGUGAUGGUAACGCGUUUCCCUCCUAAGGAGUAGACUGCGGGUUCGAGUCCCGUACGGAACG", "yeast fitness": "≤ 0.5"},
      {"variant": "GUUACGUUGGCGUAAAGGUAACGCGUCUCGUUCCUAAGGAGAAGACUGCGGGUUCGAGUCCCGUACGGAACG", "yeast fitness": "≤ 0.5"},
      {"variant": "GUUACGUCGGCGUAAUGGUAACGCGUCUCCCUCCUAAGGAGAAGACUGUGGGUUAGAGUCCCGUAUGGAACG", "yeast fitness": "≤ 0.5"},
      {"variant": "GUUACGUUGGCGUAAUGGGAACGCGUCUCGCUCCUAAGGAGAAGACUGCGGGUUCGAGUCCCGUACGGAACG", "yeast fitness": "≤ 0.5"},
      {"variant": "GUUACGUUGGCGUAAUGGAAACGCGUCUCCCUCCUAAGGUGAAGACUCCGGGUUCGAGUCCCGUACGGAACG", "yeast fitness": "≤ 0.5"},
      {"variant": "GUUGCGUUGGCGUAAUGGUGACGCGUCUCCCUCCUAAGGAGAAGACUGCGCGUUCGAGUCCCGUACGGAACG", "yeast fitness": 0.66},
      {"variant": "GUUACGUUGGCGUAAUGGUAACGCGUCUCCCGCCUAAGGAGAAGGCUGCGGGUUCGAGUCCCGUACGGUACG", "yeast fitness": "≤ 0.5"},
      {"variant": "GUUGCGUUGGCGUAGUGGUAAGACGUCUCCCUCCUAAGGAGAAGACUGAGGGUUCGAGUCCCGUACGGAACG", "yeast fitness": "≤ 0.5"},
      {"variant": "GUUGCGUUGGCGUGAUGGUAACGCGUCUCCCUCCUAAGGAGAAGACUGCGGGUUCGAGUCCCGCACGGAACG", "yeast fitness": "≤ 0.5"},
      {"variant": "GUUGCGUUGGCGUAUUGGUAGCGCGUCUCCCUCCUAAGGAGAAGACUACCGGUUCGAGUCCCGUACGGAACG", "yeast fitness": "≤ 0.5"},
      {"variant": "GUUACGCUGGCGUAAUGGUAACGCGUCUCCCUCCUAAGGAAAAGACUGAGGGUCCGAGUCCCGUACGGAACG", "yeast fitness": "≤ 0.5"},
      {"variant": "GUUGCGUUGGCGUAAUGGUCACGCGGCUCCCUUCUAAGGAGAACACUGCGGGUUCGAGACCCGUACGGAACG", "yeast fitness": "≤ 0.5"},
      {"variant": "GUUACGAAGGCGUAAUGGUAACGCGUCUCCCUCCCAAGGAGAAGACUGCGGGUUCGAGUACCGUACGGAACG", "yeast fitness": "≤ 0.5"},
      {"variant": "GUUGCGUUGGCGUAGUGGUAACACGUCUCCCUCGUAAGGAGAAGACUGCGGGUUCGAGUCCCGUACAGAACG", "yeast fitness": 0.556},
      {"variant": "GUUACGUUGGCGUAAUGGUAACGCGUCUCCCUCCUAAGGAGAAGACUGCGGGUUCGAGUCCCGAACGGAACG", "yeast fitness": 0.815},
      {"variant": "GUUACGUUGGCGUAAUGGUAACGCGACUCCCUCCUAAGGAGAAGUCUGCGGGUUCGAGUCCCGUACGGAACG", "yeast fitness": 0.656},
      {"variant": "GUUACGAGGGCGUAAUGGUAACGCGUCUCCCUCCUAAGGAGAAGCCUGCGGGUUCGAGUCCCGUGGGGAACG", "yeast fitness": "≤ 0.5"},
      {"variant": "GUUACGAAGGCGUAAUGGUAACGCGUCUCCCUCCUAAGGAGAAGACUGCGGGUUCGAGUACCGUACGGAACG", "yeast fitness": "≤ 0.5"},
      {"variant": "GUUACGUUGGCGUAAUGGGAACGCGUCUCCCUCCCAAGGAGAAGACUGCGGGCUCGAGUCCCGUACGGAACG", "yeast fitness": "≤ 0.5"},
      {"variant": "GUUACGUUGGCGUAAGGGUAACGCGUCUCACUCCUAAGGAGAAGACUGCGGGUUCGAGUCCCGUACGGAACG", "yeast fitness": 0.62},
      {"variant": "GUUACGUUGGCGUAAUGGCAACGCGUCUCCCUCCCAAGGAGAAGACUACGGGUUCGAGUCCCGUACGGAACG", "yeast fitness": "≤ 0.5"},
      {"variant": "GUUGCGUUGGCGUAGUGGUAACGCGUCUCCCUCCUAAGGAGAAGACUGCGGGUUCGAGUCCCGUACGGAACG", "yeast fitness": 0.732},
      {"variant": "GUUACGUUGGCGUAAUGGUAACGCGUCUCCCUCCUAAGGAGAAGACUGCGGGUUCAAGUCCUGUACGGAACG", "yeast fitness": 0.626}
    ]}
  ]
}
